Experimental data gathered from unrelated publications.
Compare with care: the assays were run in different laboratories.
Target: MAP kinase-interacting serine/threonine-protein kinase 2 (MKNK2, Homo sapiens, UniProt Q9HBH9)

SMILES	test	conditions	remaining binding
C[C@@H]1CCN(c2nccc(-c3cnn4ncccc34)n2)C1	binding	1 µM	11%
CNC(=O)Nc1ccc2c(c1)[C@@]1(CC2)OC(=O)N(CC(=O)N(Cc2ccc(F)cc2)[C@@H](C)C(F)(F)F)C1=O	cell-free assay, competition with immobilised ligand	1 µM	76%
COc1cnc(Nc2cccc(S(N)(=O)=O)c2)nc1N1CCN(c2ccccc2)C(=O)C1	binding, competition with immobilised ligand	1 µM	59%
CCCOc1ccc([C@H]2[C@H](C(=O)O)[C@@H](c3ccc4c(c3)OCO4)CN2CC(=O)Nc2c(CC)cccc2CC)cc1	cell-free assay, competition with immobilised ligand	1 µM	74%
O=C(Nc1c[nH]nc1C(=O)NC1CCNCC1)c1cc(F)cc(F)c1	binding, competition with immobilised ligand	1 µM	100%
COc1ccnn2ncc(-c3ccnc(N(C)C)n3)c12	binding	1 µM	78%
O=C(NCCCN1CCOCC1)c1ccc(Nc2ncc(Cl)c(-c3ccc(Cl)s3)n2)cc1	binding, competition with immobilised ligand	1 µM	55%
C[C@@H]1CN(c2ccc3ncc(-c4ccc5[nH]nc(C6CC6)c5c4)n3n2)C[C@H](C)O1	binding, competition with immobilised ligand	0.5 µM	45%
N#Cc1ccccc1CSc1nnc2c(n1)[nH]c1ccccc12	binding, competition with immobilised ligand	10 µM	95%
CO[C@@H](C)c1c(Nc2ccc([C@H](N(C)C(=O)C3CCS(=O)(=O)CC3)C(F)(F)F)cc2)cnc2cc(Cl)nn12	cell-free assay, competition with immobilised ligand	1 µM	100%
FC(F)(F)Oc1cccc(-c2cnc3ccc(-c4ccncc4)nn23)c1	cell-free assay, competition with immobilised ligand	5 µM	21%
O=C(c1ccc(Nc2ncc(Cl)c(-c3cc4ccccc4s3)n2)cc1)N1CCC(N2CCCC2)CC1	binding, competition with immobilised ligand	1 µM	6.9%
c1cncc(-c2cccc(Nc3nccc(NC4CCCCC4)n3)c2)c1	binding, competition with immobilised ligand	10 µM	33%
CC1CCCN1c1nccc(-c2cnn3ncccc23)n1 (centres unmarked)	binding	1 µM	46%
CNCc1ccccc1-c1csc([C@@H](C)Nc2nc(C)nc3cc(OC)c(OC)cc23)c1	cell-free assay, competition with immobilised ligand	1 µM	63%
c1cnn2ncc(-c3ccnc(N4CCC45COC5)n3)c2c1	binding	1 µM	3.3%
CC(C)(C)c1ccc(-c2nc(CBr)nn2-c2cccc(O)c2)cc1	cell-free assay, competition with immobilised ligand	10 µM	62%
FC(F)(F)c1ccc2c(c1)nc(-c1cccnc1)n2C1CC1	cell-free assay, competition with immobilised ligand	1 µM	100%
CN(C)c1nccc(-c2cnc3ncccn23)n1	binding	1 µM	46%
Cn1nc(C(F)(F)F)cc1-c1cnc(N2CCc3cc(S(=O)(=O)Nc4c(F)cc(Cl)cc4F)cc(N4CCCC4=O)c32)nc1	cell-free assay, competition with immobilised ligand	1 µM	94%
F[C@@H]1CCN(c2nccc(-c3cnn4ncccc34)n2)C1	binding	1 µM	68%
O=C(c1ccc(Nc2ncc(Cl)c(-c3ccc(Cl)s3)n2)cc1)N1CCC(N2CCCC2)CC1	binding, competition with immobilised ligand	1 µM	4.2%
O=c1nc(-c2ccccn2)sc2ccccc12	binding, competition with immobilised ligand	1 µM	100%
CNC(=O)[C@@H]1CC[C@@H](n2c(-c3ccc4cnccc4c3)nc3ccc(C(=O)NCc4cccc(C(N)=O)c4)cc32)C1	binding, competition with immobilised ligand	1 µM	100%
N[C@H]1CCN(c2nccc(-c3cnn4ncccc34)n2)C1	binding	1 µM	21%
CCC(=O)N[C@@H]1CC[C@H](C(=O)N(C)c2ccc(-c3nc4ccccc4o3)cc2)C1	cell-free assay, competition with immobilised ligand	1 µM	100%
